Assay results taken from the M2OR odorant receptor database.
Positions count from the first letter of the chain named.

Assays:
Conditions in all cases: stereoisomer not certain
OR4C13 (Homo sapiens) = OR4C13 (Homo sapiens) (UniProt Q8NGP0)
Outline: (§1)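 Each receptor–molecule pair is labelled responsive or non-responsive (inactive) according to whether the original authors judged the measured signal statistically different from baseline. The data were taken from the main text and supplementary material of published papers and checked for typos and inconsistencies. Assay methods differed by source, with transient luciferase assays in mammalian cell lines being common.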

OR4C15 (Homo sapiens) = OR4C15 (Homo sapiens) (UniProt Q8NGM1)
OR4C15 (Homo sapiens), sequence (Q8NGM1 whole entry): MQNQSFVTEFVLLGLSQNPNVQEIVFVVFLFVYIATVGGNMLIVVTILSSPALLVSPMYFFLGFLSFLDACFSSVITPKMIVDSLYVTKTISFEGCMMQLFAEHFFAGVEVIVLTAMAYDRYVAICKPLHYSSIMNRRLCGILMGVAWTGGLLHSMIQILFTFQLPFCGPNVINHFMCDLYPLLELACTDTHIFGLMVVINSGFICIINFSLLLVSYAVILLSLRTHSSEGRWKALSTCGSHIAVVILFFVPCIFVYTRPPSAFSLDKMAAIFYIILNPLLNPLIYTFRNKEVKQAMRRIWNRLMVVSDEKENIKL
Outline: as §1

OR4C16 (Homo sapiens) = target: T1, OR4C16 (Homo sapiens) (UniProt Q8NGL9)
T1 sequence (whole entry): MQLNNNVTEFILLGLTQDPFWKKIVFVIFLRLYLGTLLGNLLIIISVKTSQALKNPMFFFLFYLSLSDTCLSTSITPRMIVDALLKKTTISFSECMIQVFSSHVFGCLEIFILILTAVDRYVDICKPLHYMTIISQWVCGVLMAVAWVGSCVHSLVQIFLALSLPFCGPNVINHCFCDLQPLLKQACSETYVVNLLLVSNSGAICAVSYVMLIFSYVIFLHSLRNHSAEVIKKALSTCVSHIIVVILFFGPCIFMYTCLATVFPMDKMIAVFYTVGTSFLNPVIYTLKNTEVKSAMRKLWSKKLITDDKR
Outline: as §1

OR4C3 (Homo sapiens) = OR4C3 (Homo sapiens) (UniProt Q8NH37)
OR4C3 (Homo sapiens), sequence (Q8NH37 whole entry): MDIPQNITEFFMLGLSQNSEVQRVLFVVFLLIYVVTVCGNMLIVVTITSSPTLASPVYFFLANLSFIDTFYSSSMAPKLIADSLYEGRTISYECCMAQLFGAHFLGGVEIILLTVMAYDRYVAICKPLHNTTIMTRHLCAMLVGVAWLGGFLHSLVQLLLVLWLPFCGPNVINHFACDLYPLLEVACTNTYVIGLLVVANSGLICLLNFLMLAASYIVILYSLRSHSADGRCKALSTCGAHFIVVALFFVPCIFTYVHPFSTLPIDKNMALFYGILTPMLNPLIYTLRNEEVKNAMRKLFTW
Outline: as §1

OR4C45 (Homo sapiens) [1] = target: T2, OR4C45 (Homo sapiens) (UniProt A6NMZ5)
T2 sequence (whole entry): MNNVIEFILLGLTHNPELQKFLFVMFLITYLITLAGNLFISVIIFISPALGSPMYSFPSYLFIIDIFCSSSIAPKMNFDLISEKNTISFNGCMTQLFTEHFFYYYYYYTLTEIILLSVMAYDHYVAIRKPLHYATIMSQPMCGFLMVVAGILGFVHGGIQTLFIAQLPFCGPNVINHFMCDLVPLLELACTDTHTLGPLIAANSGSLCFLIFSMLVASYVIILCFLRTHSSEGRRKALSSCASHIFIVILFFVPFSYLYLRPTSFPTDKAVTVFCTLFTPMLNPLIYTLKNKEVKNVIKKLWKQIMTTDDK
Outline: as §1

OR4C46 (Homo sapiens) = OR4C46 (Homo sapiens) (UniProt A6NHA9)
OR4C46 (Homo sapiens), sequence (A6NHA9 whole entry): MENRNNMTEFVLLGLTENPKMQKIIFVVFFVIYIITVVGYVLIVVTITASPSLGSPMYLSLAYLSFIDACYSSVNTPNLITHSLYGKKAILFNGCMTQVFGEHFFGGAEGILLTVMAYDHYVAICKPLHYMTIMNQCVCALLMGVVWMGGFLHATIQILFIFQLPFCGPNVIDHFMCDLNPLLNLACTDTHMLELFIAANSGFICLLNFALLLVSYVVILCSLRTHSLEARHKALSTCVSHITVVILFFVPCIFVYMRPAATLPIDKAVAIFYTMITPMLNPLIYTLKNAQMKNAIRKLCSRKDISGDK
Outline: as §1

OR4C5 (Homo sapiens) = OR4C5 (Homo sapiens) (UniProt Q8NGB2)
OR4C5 (Homo sapiens), sequence (Q8NGB2 whole entry): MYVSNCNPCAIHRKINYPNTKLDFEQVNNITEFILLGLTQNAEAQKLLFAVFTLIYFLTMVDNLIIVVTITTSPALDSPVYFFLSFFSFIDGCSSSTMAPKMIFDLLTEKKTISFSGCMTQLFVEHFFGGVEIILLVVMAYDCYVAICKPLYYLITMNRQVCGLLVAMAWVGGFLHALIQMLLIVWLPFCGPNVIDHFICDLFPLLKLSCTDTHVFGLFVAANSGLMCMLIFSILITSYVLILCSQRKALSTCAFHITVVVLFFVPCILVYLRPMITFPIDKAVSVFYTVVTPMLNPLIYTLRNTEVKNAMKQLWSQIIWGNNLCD
Outline: as §1

OR4C6 (Homo sapiens) = OR4C6 (Homo sapiens) (UniProt Q8NH72)
OR4C6 (Homo sapiens), sequence (Q8NH72 whole entry): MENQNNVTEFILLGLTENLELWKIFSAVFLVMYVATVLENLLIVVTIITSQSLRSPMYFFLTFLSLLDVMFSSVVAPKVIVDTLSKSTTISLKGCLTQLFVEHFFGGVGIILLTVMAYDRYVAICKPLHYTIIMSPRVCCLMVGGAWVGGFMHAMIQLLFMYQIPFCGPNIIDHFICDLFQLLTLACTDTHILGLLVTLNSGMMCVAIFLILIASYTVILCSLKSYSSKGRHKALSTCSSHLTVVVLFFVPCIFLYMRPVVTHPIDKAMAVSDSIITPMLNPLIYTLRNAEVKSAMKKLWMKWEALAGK
Outline: as §1

OR4D1 (Homo sapiens) = OR4D1 (Homo sapiens) (UniProt Q15615)
OR4D1 (Homo sapiens), sequence (Q15615 whole entry): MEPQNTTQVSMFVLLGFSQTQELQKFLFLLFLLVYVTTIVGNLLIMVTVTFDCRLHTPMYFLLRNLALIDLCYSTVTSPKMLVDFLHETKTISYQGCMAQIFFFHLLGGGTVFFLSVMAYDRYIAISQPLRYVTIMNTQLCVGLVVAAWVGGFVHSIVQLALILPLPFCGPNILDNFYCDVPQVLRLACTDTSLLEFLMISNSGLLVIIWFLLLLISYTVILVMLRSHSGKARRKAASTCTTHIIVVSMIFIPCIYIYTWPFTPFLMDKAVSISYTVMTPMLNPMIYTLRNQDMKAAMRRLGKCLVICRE
Outline: as §1

OR4D10 (Homo sapiens) = OR4D10 (Homo sapiens) (UniProt Q8NGI6)
OR4D10 (Homo sapiens), sequence (Q8NGI6 whole entry): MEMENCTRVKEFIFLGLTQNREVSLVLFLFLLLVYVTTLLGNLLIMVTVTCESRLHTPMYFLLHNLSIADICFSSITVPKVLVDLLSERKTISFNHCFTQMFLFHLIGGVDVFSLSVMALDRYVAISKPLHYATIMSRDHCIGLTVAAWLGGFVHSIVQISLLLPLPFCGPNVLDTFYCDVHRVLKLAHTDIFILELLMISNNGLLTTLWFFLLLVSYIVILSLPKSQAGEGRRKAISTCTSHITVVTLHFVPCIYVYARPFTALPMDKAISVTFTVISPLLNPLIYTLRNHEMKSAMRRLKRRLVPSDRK
Outline: as §1

OR4D11 (Homo sapiens) = OR4D11 (Homo sapiens) (UniProt Q8NGI4)
Outline: as §1

OR4D2 (Homo sapiens) = OR4D2 (Homo sapiens) (UniProt P58180)
OR4D2 (Homo sapiens), sequence (P58180 whole entry): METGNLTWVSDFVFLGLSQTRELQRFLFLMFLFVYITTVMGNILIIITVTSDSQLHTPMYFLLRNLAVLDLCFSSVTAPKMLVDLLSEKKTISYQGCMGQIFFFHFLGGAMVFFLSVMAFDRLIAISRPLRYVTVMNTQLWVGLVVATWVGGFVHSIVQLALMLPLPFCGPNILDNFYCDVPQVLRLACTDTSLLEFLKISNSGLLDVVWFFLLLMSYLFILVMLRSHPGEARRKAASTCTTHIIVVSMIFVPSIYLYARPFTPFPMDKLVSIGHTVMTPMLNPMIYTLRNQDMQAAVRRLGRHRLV
Outline: as §1

OR4C3 = tested on: OR4C3
OR4C3, sequence (as listed by the source): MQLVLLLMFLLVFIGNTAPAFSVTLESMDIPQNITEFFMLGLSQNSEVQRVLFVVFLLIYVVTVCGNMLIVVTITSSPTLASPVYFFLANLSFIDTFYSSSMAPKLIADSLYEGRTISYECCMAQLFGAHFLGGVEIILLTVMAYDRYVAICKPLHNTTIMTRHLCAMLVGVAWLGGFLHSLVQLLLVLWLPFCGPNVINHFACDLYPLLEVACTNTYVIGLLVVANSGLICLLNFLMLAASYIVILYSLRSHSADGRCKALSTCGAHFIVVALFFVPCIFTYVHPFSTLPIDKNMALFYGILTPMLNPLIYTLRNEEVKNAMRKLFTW
Outline: as §1

OR4C45 (Homo sapiens) [2] = target: OR4C45 (Homo sapiens) (UniProt A6NMZ5); remark: listed apart in the source
Outline: as §1
Target sequence in this assay (A6NMZ5 whole entry): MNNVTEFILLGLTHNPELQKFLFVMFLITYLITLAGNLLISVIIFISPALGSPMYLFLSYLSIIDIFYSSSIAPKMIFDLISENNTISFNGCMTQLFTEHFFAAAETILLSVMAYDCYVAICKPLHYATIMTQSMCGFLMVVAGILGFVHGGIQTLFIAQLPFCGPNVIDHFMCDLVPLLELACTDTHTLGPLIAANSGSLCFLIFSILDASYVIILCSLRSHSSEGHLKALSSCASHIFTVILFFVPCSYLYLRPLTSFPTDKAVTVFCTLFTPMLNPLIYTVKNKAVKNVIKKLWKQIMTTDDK

OR4CB P8T = tested on: T3, OR4CB P8T
T3 sequence (whole entry): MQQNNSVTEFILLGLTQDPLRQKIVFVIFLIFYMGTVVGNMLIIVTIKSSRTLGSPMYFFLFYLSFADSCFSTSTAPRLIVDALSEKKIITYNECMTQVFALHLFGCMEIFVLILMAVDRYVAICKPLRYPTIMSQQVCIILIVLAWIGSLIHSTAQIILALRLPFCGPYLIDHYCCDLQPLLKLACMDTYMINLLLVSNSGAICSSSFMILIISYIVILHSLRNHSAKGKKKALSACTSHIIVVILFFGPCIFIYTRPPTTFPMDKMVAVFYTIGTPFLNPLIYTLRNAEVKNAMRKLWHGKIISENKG
Outline: as §1

OR4CC = tested on: OR4CC
OR4CC, sequence (as listed by the source): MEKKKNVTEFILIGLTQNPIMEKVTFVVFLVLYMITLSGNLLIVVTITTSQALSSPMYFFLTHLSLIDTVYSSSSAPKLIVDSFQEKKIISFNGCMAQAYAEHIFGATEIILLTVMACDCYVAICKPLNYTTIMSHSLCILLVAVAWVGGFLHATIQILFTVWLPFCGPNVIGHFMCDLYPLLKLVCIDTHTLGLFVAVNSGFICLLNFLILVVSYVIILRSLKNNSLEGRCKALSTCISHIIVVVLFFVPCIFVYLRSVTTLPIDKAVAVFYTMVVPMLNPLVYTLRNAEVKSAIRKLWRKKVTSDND
Outline: as §1

OR4CD V133I = tested on: OR4CD V133I
OR4CD V133I, sequence (as listed by the source, stated change not applied): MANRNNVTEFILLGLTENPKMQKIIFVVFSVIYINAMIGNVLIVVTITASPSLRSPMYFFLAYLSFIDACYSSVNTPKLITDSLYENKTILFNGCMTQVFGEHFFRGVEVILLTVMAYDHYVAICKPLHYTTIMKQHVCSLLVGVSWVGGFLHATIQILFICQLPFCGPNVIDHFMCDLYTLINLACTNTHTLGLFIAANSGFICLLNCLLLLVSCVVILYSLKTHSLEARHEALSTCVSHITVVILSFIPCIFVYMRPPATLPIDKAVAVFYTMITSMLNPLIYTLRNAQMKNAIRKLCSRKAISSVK
Outline: as §1

OR4CF = tested on: OR4CF
OR4CF, sequence (as listed by the source): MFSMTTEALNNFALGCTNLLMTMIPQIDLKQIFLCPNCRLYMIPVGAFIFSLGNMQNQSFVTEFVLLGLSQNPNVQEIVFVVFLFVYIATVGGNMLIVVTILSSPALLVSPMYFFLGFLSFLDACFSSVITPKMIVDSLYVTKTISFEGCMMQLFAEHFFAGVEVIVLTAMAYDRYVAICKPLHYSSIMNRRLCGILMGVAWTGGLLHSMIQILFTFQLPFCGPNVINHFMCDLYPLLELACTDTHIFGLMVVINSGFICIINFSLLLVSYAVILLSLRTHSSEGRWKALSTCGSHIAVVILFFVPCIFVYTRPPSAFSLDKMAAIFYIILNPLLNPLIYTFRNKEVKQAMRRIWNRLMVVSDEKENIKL
Outline: as §1

OR4CG T76A = tested on: T4, OR4CG T76A
T4 sequence (whole entry): T1 sequence (whole entry) with T76A
Outline: as §1

OR4D1 = tested on: OR4D1
OR4D1, sequence (as listed by the source): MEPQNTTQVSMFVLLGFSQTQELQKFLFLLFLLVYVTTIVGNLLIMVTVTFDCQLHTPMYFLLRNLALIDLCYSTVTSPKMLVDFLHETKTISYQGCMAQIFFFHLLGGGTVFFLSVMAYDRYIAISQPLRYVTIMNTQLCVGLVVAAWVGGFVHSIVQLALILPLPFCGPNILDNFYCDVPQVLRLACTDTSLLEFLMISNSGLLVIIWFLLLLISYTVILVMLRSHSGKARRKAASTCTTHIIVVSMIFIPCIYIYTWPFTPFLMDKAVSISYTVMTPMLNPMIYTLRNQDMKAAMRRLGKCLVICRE
Outline: as §1

Measured: odorant receptor agonist call;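 note: active if original authors judged signal statistically different from baseline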

OR4C13 (Homo sapiens), sequence (Q8NGP0 whole entry): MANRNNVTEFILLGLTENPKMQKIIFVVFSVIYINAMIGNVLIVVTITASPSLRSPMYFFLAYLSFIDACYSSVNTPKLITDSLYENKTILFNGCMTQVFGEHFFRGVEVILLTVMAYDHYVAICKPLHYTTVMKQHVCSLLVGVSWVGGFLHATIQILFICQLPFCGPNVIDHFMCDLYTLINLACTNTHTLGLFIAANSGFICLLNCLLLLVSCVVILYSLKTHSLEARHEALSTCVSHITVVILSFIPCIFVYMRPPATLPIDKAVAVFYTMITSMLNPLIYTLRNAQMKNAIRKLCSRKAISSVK

CC(CO)CS (stereo unspecified)
not listed: OR4C3 | OR4C45 (Homo sapiens) [2] | OR4CB P8T | OR4CC | OR4CD V133I | OR4CF | OR4CG T76A | OR4D1
inactive: all other assays above

CC1=C(O)C(=O)OC1C (stereo unspecified)
not listed: OR4C15 (Homo sapiens) | OR4C3 (Homo sapiens) | OR4C45 (Homo sapiens) [1]
inactive: all other assays above

CC1CCCCCCCCCCCCC(=O)C1 (stereo unspecified)
not listed: OR4C3 | OR4C45 (Homo sapiens) [2] | OR4CB P8T | OR4CC | OR4CD V133I | OR4CF | OR4CG T76A | OR4D1
inactive: all other assays above

CCCCCCC=CCCC=O
not listed: OR4C3 | OR4C45 (Homo sapiens) [2] | OR4CF
inactive: all other assays above

CCCCC(S)C(C)CO (stereo unspecified)
not listed: OR4C3 | OR4C45 (Homo sapiens) [2] | OR4CB P8T | OR4CC | OR4CD V133I | OR4CF | OR4CG T76A | OR4D1
inactive: all other assays above

CC(C)=CCCC(C)=CCO
inactive: OR4C3

CCC(S)C(C)CO (stereo unspecified)
not listed: OR4C3 | OR4C45 (Homo sapiens) [2] | OR4CB P8T | OR4CC | OR4CD V133I | OR4CF | OR4CG T76A | OR4D1
inactive: all other assays above

CC1=C(O)C(=O)C(C)O1 (stereo unspecified)
not listed: OR4C15 (Homo sapiens) | OR4C3 (Homo sapiens) | OR4C45 (Homo sapiens) [1]
inactive: all other assays above

CCCCCC(S)C(C)CO (stereo unspecified)
not listed: OR4C3 | OR4C45 (Homo sapiens) [2] | OR4CB P8T | OR4CC | OR4CD V133I | OR4CF | OR4CG T76A | OR4D1
inactive: all other assays above

CCC1OC(C)=C(O)C1=O (stereo unspecified)
not listed: OR4C15 (Homo sapiens) | OR4C3 (Homo sapiens) | OR4C45 (Homo sapiens) [1]
inactive: all other assays above

CCC1OC(=O)C(O)=C1C (stereo unspecified)
not listed: OR4C15 (Homo sapiens) | OR4C3 (Homo sapiens) | OR4C45 (Homo sapiens) [1]
inactive: all other assays above

Cc1cnc(C)c(C)n1
not listed: OR4C15 (Homo sapiens) | OR4C3 (Homo sapiens) | OR4C45 (Homo sapiens) [1]
inactive: all other assays above

CC(=O)c1c(C)c([N+](=O)[O-])c(C(C)(C)C)c([N+](=O)[O-])c1C
not listed: OR4C3 | OR4C45 (Homo sapiens) [2] | OR4CB P8T | OR4CC | OR4CD V133I | OR4CF | OR4CG T76A | OR4D1
inactive: all other assays above

CC1=NC(C)C(C)S1 (stereo unspecified)
not listed: OR4C15 (Homo sapiens) | OR4C3 (Homo sapiens) | OR4C45 (Homo sapiens) [1]
inactive: all other assays above

CCCC(S)CCOC(C)=O (stereo unspecified)
not listed: OR4C15 (Homo sapiens) | OR4C3 (Homo sapiens) | OR4C45 (Homo sapiens) [1]
inactive: all other assays above

CCCCCC(=O)C(C)C(C)=O (stereo unspecified)
not listed: OR4C3 | OR4C45 (Homo sapiens) [2] | OR4CB P8T | OR4CC | OR4CD V133I | OR4CF | OR4CG T76A | OR4D1
inactive: all other assays above
